# From ChEMBL document CHEMBL4145642, “Natural Inhibitors of the RhoA-p115 Complex from the Bark of Meiogyne baillonii” (J Nat Prod, 2018)
# Target: T1, Neuroepithelial cell-transforming gene 1 protein (Homo sapiens) (UniProt Q7Z628)
# T1 sequence (whole entry): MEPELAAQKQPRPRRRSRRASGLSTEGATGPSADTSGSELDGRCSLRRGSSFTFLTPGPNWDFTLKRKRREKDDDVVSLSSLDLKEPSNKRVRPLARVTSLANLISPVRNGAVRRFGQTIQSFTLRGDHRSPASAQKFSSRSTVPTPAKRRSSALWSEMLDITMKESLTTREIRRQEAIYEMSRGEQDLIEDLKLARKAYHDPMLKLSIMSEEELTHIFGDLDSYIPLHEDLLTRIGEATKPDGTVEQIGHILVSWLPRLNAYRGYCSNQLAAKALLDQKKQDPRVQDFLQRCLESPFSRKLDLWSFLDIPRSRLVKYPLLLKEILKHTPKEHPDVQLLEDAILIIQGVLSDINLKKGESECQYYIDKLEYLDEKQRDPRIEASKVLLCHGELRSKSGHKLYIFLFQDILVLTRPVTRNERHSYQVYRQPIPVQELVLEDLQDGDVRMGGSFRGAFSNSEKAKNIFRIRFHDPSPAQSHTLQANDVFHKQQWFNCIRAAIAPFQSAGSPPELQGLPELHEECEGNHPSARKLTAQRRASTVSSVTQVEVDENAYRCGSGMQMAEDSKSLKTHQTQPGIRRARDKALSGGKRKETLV
# Assay: Inhibition of Net1 (149 to 501 residues) (unknown origin) interaction with GDP-loaded His-tagged RhoA F25N mutant (1 to 180 residues) assessed as reduction in BODIPY-GTP-GDP exchange at 200 uM pretreated for 30 mins followed by RhoA addition by fluorescence based spectrophotometric method relative to control
row,inhibition,Structure (SMILES)
1,4%,COc1c(O)cc2c3c(cc4ccccc4c13)NC(=O)C2=O
2,5%,COc1c(O)cc2c3c(cc4c(O)cccc4c13)NC2=O
3,5%,COc1cc(C)c2c(c1)Oc1c(cc(OC)cc1C(=O)O)OC2=O

row,Structure (SMILES),inhibition
1,CN1CCc2cc3c(c4c2c1cc1ccccc14)OCO3 [DEHYDROROEMERINE],83%

# Target: Rho guanine nucleotide exchange factor 1 (Homo sapiens, UniProt Q92888, F25N)
# Assay: (§1) Inhibition of p115 DHPH22 domain (395 to 766 residues) (unknown origin) interaction with GDP-loaded His-tagged RhoA F25N mutant (1 to 180 residues) assessed as reduction in BODIPY-GTP-GDP exchange pretreated for 30 mins followed by RhoA addition by fluorescence based spectrophotometric method
row,IC50,Structure (SMILES)
1,187 µM,COc1cc(C)c2c(c1C=O)Oc1c(c(C)c(O)c3c1C(O)OC3=O)OC2=O (stereo unspecified) [STICTIC ACID]

# Target: T2, Rho guanine nucleotide exchange factor 1 (Homo sapiens) (UniProt Q92888)
# T2 sequence (whole entry): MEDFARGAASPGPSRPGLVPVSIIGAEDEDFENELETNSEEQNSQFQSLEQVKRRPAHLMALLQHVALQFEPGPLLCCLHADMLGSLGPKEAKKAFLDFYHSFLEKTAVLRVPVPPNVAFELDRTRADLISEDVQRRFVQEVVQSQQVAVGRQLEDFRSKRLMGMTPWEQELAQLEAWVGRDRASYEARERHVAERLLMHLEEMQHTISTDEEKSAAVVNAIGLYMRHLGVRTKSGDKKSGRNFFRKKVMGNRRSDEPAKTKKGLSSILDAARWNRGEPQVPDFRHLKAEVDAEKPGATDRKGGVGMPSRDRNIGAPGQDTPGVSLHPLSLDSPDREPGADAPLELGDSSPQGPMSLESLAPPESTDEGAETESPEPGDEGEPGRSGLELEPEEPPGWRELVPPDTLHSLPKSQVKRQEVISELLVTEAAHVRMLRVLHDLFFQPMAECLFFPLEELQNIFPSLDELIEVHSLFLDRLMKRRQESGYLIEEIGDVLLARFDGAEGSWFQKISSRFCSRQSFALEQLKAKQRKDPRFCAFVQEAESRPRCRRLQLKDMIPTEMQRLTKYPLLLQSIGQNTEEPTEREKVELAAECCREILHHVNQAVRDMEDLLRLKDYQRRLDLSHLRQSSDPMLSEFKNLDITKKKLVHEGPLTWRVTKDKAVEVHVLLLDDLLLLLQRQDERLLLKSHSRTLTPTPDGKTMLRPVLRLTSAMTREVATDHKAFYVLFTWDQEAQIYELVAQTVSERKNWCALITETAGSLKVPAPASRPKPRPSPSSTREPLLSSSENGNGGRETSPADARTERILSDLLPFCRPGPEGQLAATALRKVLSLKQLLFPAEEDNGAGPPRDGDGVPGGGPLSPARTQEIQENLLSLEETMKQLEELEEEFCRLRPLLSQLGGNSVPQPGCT
# Assay: as §1, with “exchange at 200 uM” for “exchange”, “method relative to control” for “method”
row,Structure (SMILES),inhibition
1,COc1c(O)cc2c3c(cc4ccccc4c13)NC(=O)C2=O,0%
2,COc1cc(C)c2c(c1C=O)Oc1c(c(C)c(O)c3c1C(O)OC3=O)OC2=O (stereo unspecified) [STICTIC ACID],50.5%
3,COc1c(O)cc2c3c(cc4c(O)cccc4c13)NC2=O,0%
4,CN1CCc2cc3c(c4c2c1cc1ccccc14)OCO3 [DEHYDROROEMERINE],21%
5,COc1cc(C)c2c(c1)Oc1c(cc(OC)cc1C(=O)O)OC2=O,1%

# Now from value to compound:
row,inhibition,Structure (SMILES)
1,0%,C=CCC/C=C\C#CC#CCCCCCCC1=C[C@@H](C)OC1=O
2,0%,C=CCC/C=C\C#CC#CCCCCCC[C@H]1C(=O)O[C@H](C)[C@@H]1OC(C)=O
3,0%,C=CCC/C=C/C#CC#CCCCCCCCC(=O)O
4,10%,C=CCC/C=C/C#CC#CCCCCCC[C@H]1C(=O)O[C@H](C)[C@@H]1OC(C)=O
5,0%,C=CCC/C=C/C#CC#CCCCCCCCC[C@H]1C(=O)O[C@H](C)[C@@H]1OC(C)=O

# Target: Neuroepithelial cell-transforming gene 1 protein (Homo sapiens, UniProt Q7Z628, F25N)
# Assay: Inhibition of Net1 (149 to 501 residues) (unknown origin) interaction with GDP-loaded His-tagged RhoA F25N mutant (1 to 180 residues) assessed as reduction in BODIPY-GTP-GDP exchange pretreated for 30 mins followed by RhoA addition by fluorescence based spectrophotometric method
# How it was run: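 Exchange is started with 0.1 μM GDP-loaded His-RhoA F25N (1−180). Fluorescence (ex 480/em 540 nm) is read every minute, and initial rate is taken over the first 15 min. Controls are run with and without GEF.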
row,Structure (SMILES),IC50
1,CN1CCc2cc3c(c4c2c1cc1ccccc14)OCO3 [DEHYDROROEMERINE],120 µM
